Measured values published in ChEMBL document CHEMBL4390637, “Design, synthesis and biological evaluation of novel inhibitors against cyanobacterial pyruvate dehydrogenase multienzyme complex E1” (Bioorg Med Chem, 2019).

What was measured:
Sus scrofa = organism: Sus scrofa; assay: Inhibition of porcine PDHc-E1 at 100 uM using MTT and phenazine methosulfate incubated for 3 mins relative to untreated control
Procedure, shortened: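 Porcine PDHc E1 activity followed by MTT reduction at 566 nm. Mix: 1.0 mM MgCl2, 0.2 mM ThDP, 0.5 mM MTT, 6.5 mM PMS, 50 mM K3PO4 pH 7.0, 0.75 mg/mL enzyme, compound at 100 μM final; 3 min at 37 °C, then 2 mM sodium pyruvate added to start; percent inhibition reported.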

Microcystis aeruginosa = assay: Growth inhibition of Microcystis aeruginosa FACHB905 incubated for 7 days; type: functional, organism-based
Procedure, shortened: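 Cyanobacteria grown in BG11 medium at 28 °C on a 12 h light/12 h dark cycle for 7 days to logarithmic phase. A 1% inoculum was transferred into fresh medium containing compound at different concentrations and cultured 7 days. OD680 was read, then inhibition rate and EC50 were calculated. Values are means, n = 3.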

[1] = tested on: Synechocystis sp. PCC 6803; assay: Growth inhibition of Synechocystis sp. PCC6803 incubated for 7 days; type: functional, organism-based
[2] = Inhibition of Synechocystis sp. PCC6803 PDHC-E1 expressed in Escherichia coli BL-21 (DE3) using 6-DCIP and pyruvate incubated for 5 mins; set-up: species or system Synechocystis sp. PCC 6803
Procedure, shortened: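 Recombinant Cy-PDHc E1 (E. coli BL-21 (DE3) with GroEL/GroES chaperones, Ni-NTA purified) assayed by DCIP reduction in 50 mM K3PO4 pH 7.2, 0.375 mM DCIP, 0.1 mg/ml enzyme, 200 µM ThDP plus inhibitor, 5 min at 37 °C before saturating pyruvate; IC50 values as means ± SD, n = 3.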

[3] = tested on: Synechocystis sp. PCC 6803; assay: Inhibition of Synechocystis sp. PCC6803 PDHC-E1 expressed in Escherichia coli BL-21 (DE3) at 100 uM using 6-DCIP and pyruvate incubated for 5 mins relative to untreated control
Procedure, shortened: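 His-tagged Cy-PDHc E1 co-expressed with GroEL/GroES in E. coli BL-21 (DE3), Ni-NTA purified. Mix: 50 mM K3PO4 pH 7.2, 0.375 mM DCIP, 0.1 mg/ml enzyme, 200 µM ThDP, compound 100 μM; preincubated 5 min at 37 °C, reaction started with saturating pyruvate; percent inhibition reported.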

[4] = Microcystis aeruginosa, FACHB905, 168 h
[5] = Synechocystis sp. PCC 6803, 168 h

| Compound | inhibition (Sus scrofa) [%] | EC50 (Microcystis aeruginosa; [4]) [nM] | EC50 [1, 5] [nM] | IC50 [2] [nM] | inhibition [3] [%] | EC50 (Microcystis aeruginosa) [nM] | EC50 [1] [nM] |
| --- | --- | --- | --- | --- | --- | --- | --- |
| Cc1ncc(Cn2cc(COC(=O)c3ccccc3Cl)nn2)c(N)n1 | 7.31 | 1430 | 2440 | 3370 | 97.8 |  |  |
| Cc1ccc(C(=O)OCc2cn(Cc3cnc(C)nc3N)nn2)cc1 |  | 1200 | 1430 | 4480 | 95.3 |  |  |
| Cc1ncc(Cn2cc(COC(=O)c3ccc([N+](=O)[O-])cc3)nn2)c(N)n1 | 13.5 | 1330 | 1640 | 3570 | 95.7 |  |  |
| Cc1ncc(Cn2nnc(COC(=O)c3ccccc3Cl)c2I)c(N)n1 | 9.5 | 900 | 1170 | 1480 | 98.9 |  |  |
| Cc1ncc(Cn2cc(COc3ccc(F)cc3)nn2)c(N)n1 |  | > 100000 | > 100000 | > 100000 | 16.2 |  |  |
| Cc1ncc(Cn2nnc(COC(=O)c3ccc([N+](=O)[O-])cc3)c2I)c(N)n1 | 10.4 | 950 | 1090 | 1690 | 99.2 |  |  |
| Cc1ncc(Cn2nnc(COC(=O)c3ccc(F)cc3)c2I)c(N)n1 | 15.3 | 780 | 840 | 1610 | 95.4 |  |  |
| Cc1ccc(C(=O)OCc2nnn(Cc3cnc(C)nc3N)c2I)cc1 |  | 850 | 1140 | 1880 | 97.1 |  |  |
| Cc1ncc(Cn2cc(COc3ccc(Cl)cc3)nn2)c(N)n1 |  | > 100000 | > 100000 | > 100000 | 29.6 |  |  |
| Cc1ncc(Cn2cc(COc3ccc([N+](=O)[O-])cc3)nn2)c(N)n1 |  | > 100000 | > 100000 | > 100000 | 8.64 |  |  |
| Cc1ncc(Cn2cc(COC(=O)c3cccc(Cl)c3)nn2)c(N)n1 | 9.62 | 1290 | 1810 | 3730 | 93.2 |  |  |
| Cc1ncc(Cn2cc(COC(=O)c3ccc(Cl)cc3)nn2)c(N)n1 |  | 1110 | 2250 | 3550 | 94.2 |  |  |
| Cc1ncc(Cn2nnc(COC(=O)c3ccccc3)c2I)c(N)n1 | 21 | 990 | 1440 | 1940 | 96.5 |  |  |
| Cc1ncc(Cn2cc(COC(=O)c3ccccc3)nn2)c(N)n1 | 15.9 | 1170 | 1660 | 3580 | 95.5 |  |  |
| CUPRIC SULFATE |  |  |  |  |  | 1770 | 1470 |
| Cc1ncc(Cn2nnc(COC(=O)c3ccc(Cl)cc3)c2I)c(N)n1 |  | 1060 | 900 | 2350 | 95.6 |  |  |
| Cc1ncc(Cn2cc(COc3ccccc3)nn2)c(N)n1 |  | > 100000 | > 100000 | > 100000 | 19 |  |  |
| Cc1ncc(Cn2nnc(COC(=O)c3cccc(Cl)c3)c2I)c(N)n1 | 5.13 | 740 | 1160 | 1790 | 98.7 |  |  |
| Cc1ncc(Cn2cc(COC(=O)c3ccc(F)cc3)nn2)c(N)n1 | 17.8 | 1220 | 2110 | 3880 | 99.5 |  |  |
